# How the values were obtained:
# Mus musculus [1] = experiment: Induction of cell proliferation in C57BL/6 mouse hippocampal neurons in CA3 region assessed as BrdU-incorporation at 0.5 uL/hr, icv for 7 days by immunohistochemical analysis (reference value: 1.4%); format: functional
# Mus musculus [2] = experiment: Toxicity in double APP/PS1 transgenic Alzheimer's disease mouse model assessed as carcinogenicity in spleen at 30 mg/kg/day, po for 80 days; format: organism-based; settings: in vivo, 1920 h
# Summary of the method: (§1)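 APP/PS1 double-transgenic mice, six months old, dosed by intragastric infusion at 30 mg/kg/day in 0.5% CMC-Na for 80 consecutive days (n = 10). Vehicle mice and wild-type C57BL/6 mice received blank 0.5% CMC-Na. Body weight tracked daily; diarrhoea, emesis-like behaviour and mortality monitored. At sacrifice, brain, subcutaneous layer, stomach, intestines, heart, lung, liver, spleen, kidneys and other organs examined for expansion or carcinogenicity.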
# Mus musculus [3] = experiment: Induction of cell proliferation in C57BL/6 mouse hippocampal neurons in CA1 region assessed as BrdU-incorporation at 0.5 uL/hr, icv for 7 days by immunohistochemical analysis (reference value: 3.2%); format: functional
# Mus musculus [4] = experiment: Toxicity in double APP/PS1 transgenic Alzheimer's disease mouse model assessed as carcinogenicity in heart at 30 mg/kg/day, po for 80 days; format: organism-based; settings: in vivo, 1920 h; summary of the method: as §1
# Mus musculus [5] = experiment: Toxicity in double APP/PS1 transgenic Alzheimer's disease mouse model assessed as carcinogenicity in intestine at 30 mg/kg/day, po for 80 days; format: organism-based; settings: in vivo, 1920 h; summary of the method: as §1
# Mus musculus [6] = experiment: Toxicity in double APP/PS1 transgenic Alzheimer's disease mouse model assessed as diarrhea at 30 mg/kg/day, po for 80 days; format: organism-based; settings: in vivo, 1920 h; summary of the method: as §1
# Mus musculus [7] = experiment: Toxicity in double APP/PS1 transgenic Alzheimer's disease mouse model assessed as emesis-like behavior at 30 mg/kg/day, po for 80 days; format: organism-based; settings: in vivo, 1920 h; summary of the method: as §1
# Mus musculus [8] = experiment: Induction of cell proliferation in C57BL/6 mouse hippocampal neurons in CA1 region assessed as BrdU-incorporation at 30 mg/kg, po administered via gavage for 7 days by immunohistochemical analysis (reference value: 2.3%); format: functional
# Summary of the method: (§2)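 C57BL/6 mice, 12 weeks old, n = 6, individually housed beforehand without wheels. Compound gavaged 30 mg/kg/day for 7 days with daily IP BrdU 50 mg/kg; BrdU+ cells counted by immunohistochemistry per hippocampal volume; two-way ANOVA.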
# Mus musculus [9] = experiment: Cognition enhancement activity in double APP/PS1 transgenic Alzheimer's disease mouse model assessed as swimming path length in virtual platform at 30 mg/kg/day, po for 80 days by Morris water maze test (reference value: 9.1 +/- 2.8 cm); format: functional
# Summary of the method: (§3)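 APP/PS1 mice, six months old, gavaged 30 mg/kg/day in 0.5% CMC-Na for 80 days. Probe trial was a single 90 s free swim with the platform absent; effective region is twice the platform diameter. n = 10, mean ± SD, two-way ANOVA.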
# Mus musculus [10] = experiment: Antialzheimer activity in double APP/PS1 transgenic Alzheimer's disease mouse model assessed as reduction in amyloid beta burden at 30 mg/kg/day, po for 80 days by immunochemical staining-based analysis relative to control; format: functional; design: scale not given: the % may be the effect or the level left
# Summary of the method: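 APP/PS1 mice gavaged 30 mg/kg/day for 80 days (n = 10). Coronal sections immunostained with mOC64 anti-Aβ antibody; plaque burden is the percent area of a half coronal hemisphere.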
# Mus musculus [11] = experiment: Toxicity in C57BL/6 mouse assessed as effect on water intake at 677 to 2000 mg/kg, ig measured continuously during first 4 hrs, intermittently for following 24 hrs and occasionally thereafter for 14 consecutive days; format: organism-based; settings: in vivo, po
# Mus musculus [12] = experiment: Toxicity in C57BL/6 mouse assessed as histological abnormalities of lung at 2000 mg/kg, ig after 14 consecutive days by hematoxylin/eosin dye-based microscopic analysis; format: organism-based; settings: in vivo, po, 336 h
# Summary of the method: (§4)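 Adult C57BL/6 mice, 12 weeks old, single intragastric doses of 0, 677, 1333 or 2000 mg/kg (n = 6 per dose, 3 male/3 female); behaviour and mortality observed over 14 days; liver, heart, lung and brain examined by HE staining at 2000 mg/kg.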
# Mus musculus [13] = experiment: Toxicity in C57BL/6 mouse assessed as histological abnormalities of brain at 2000 mg/kg, ig after 14 consecutive days by hematoxylin/eosin dye-based microscopic analysis; format: organism-based; settings: in vivo, po, 336 h; summary of the method: as §4
# Mus musculus [14] = experiment: Cognition enhancement activity in double APP/PS1 transgenic Alzheimer's disease mouse model assessed as swimming path length in effective region at 30 mg/kg/day, po for 80 days by Morris water maze test (reference value: 44.2 +/- 4.9 cm); format: functional; summary of the method: as §3
# Mus musculus [15] = experiment: Toxicity in C57BL/6 mouse assessed as mortality at 677 to 2000 mg/kg, ig measured continuously during first 4 hrs, intermittently for following 24 hrs and occasionally thereafter for 14 consecutive days; format: organism-based; settings: in vivo, po
# Summary of the method: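 Adult C57BL/6 mice, 12 weeks old, given single intragastric doses of 0, 677, 1333 or 2000 mg/kg (n = 6 per dose, 3 male and 3 female). Abnormal behaviour and deaths observed continuously for the first 4 h, intermittently over the next 24 h, then occasionally for 14 days to catch delayed effects.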
# [16] = Half life in Sprague-Dawley rat liver microsomes at 100 uM up to 180 mins by HPLC-UV analysis; settings: liver microsomes
# Mus musculus [17] = experiment: Toxicity in C57BL/6 mouse assessed as effect on body weight at 677 to 2000 mg/kg, ig measured continuously during first 4 hrs, intermittently for following 24 hrs and occasionally thereafter for 14 consecutive days; format: organism-based; settings: in vivo, po
# Mus musculus [18] = experiment: Toxicity in C57BL/6 mouse assessed as macroscopic abnormalities of stomach at 677 to 2000 mg/kg, ig after 14 consecutive days; format: organism-based; settings: in vivo, po
# Mus musculus [19] = experiment: Cognition enhancement activity in double APP/PS1 transgenic Alzheimer's disease mouse model assessed as time spent in effective region at 30 mg/kg/day, po for 80 days by Morris water maze test (reference value: 9.0 +/- 3.8 sec); format: functional; summary of the method: as §3
# Mus musculus [20] = experiment: Cognition enhancement activity in double APP/PS1 transgenic Alzheimer's disease mouse model assessed as swimming path length in correct quadrant at 30 mg/kg/day, po for 80 days by Morris water maze test (reference value: 295.3 +/- 46.9 cm); format: functional; summary of the method: as §3
# Mus musculus [21] = experiment: Toxicity in double APP/PS1 transgenic Alzheimer's disease mouse model assessed as carcinogenicity in stomach at 30 mg/kg/day, po for 80 days; format: organism-based; settings: in vivo, 1920 h; summary of the method: as §1
# Mus musculus [22] = experiment: Toxicity in double APP/PS1 transgenic Alzheimer's disease mouse model assessed as carcinogenicity in liver at 30 mg/kg/day, po for 80 days; format: organism-based; settings: in vivo, 1920 h; summary of the method: as §1
# Mus musculus [23] = experiment: Induction of cell proliferation in C57BL/6 mouse hippocampal neurons in DG region assessed as BrdU-incorporation at 30 mg/kg, po administered via gavage for 7 days by immunohistochemical analysis (reference value: 2.2%); format: functional; summary of the method: as §2
# [24] = Metabolic stability in Sprague-Dawley rat liver microsomes assessed as metabolic rate constant at 100 uM up to 180 mins by HPLC-UV analysis; settings: 3 h
# Mus musculus [25] = experiment: Toxicity in double APP/PS1 transgenic Alzheimer's disease mouse model assessed as carcinogenicity in lung at 30 mg/kg/day, po for 80 days; format: organism-based; settings: in vivo, 1920 h; summary of the method: as §1
# Mus musculus [26] = experiment: Induction of cell proliferation in C57BL/6 mouse hippocampal neurons in DG region assessed as BrdU-incorporation at 0.5 uL/hr, icv for 7 days by immunohistochemical analysis (reference value: 7.8%); format: functional
Structure (SMILES),Activity (Mus musculus [1]),Activity (Mus musculus [2]),Activity (Mus musculus [3]),Activity (Mus musculus [4]),Activity (Mus musculus [5]),Activity (Mus musculus [6]),Activity (Mus musculus [7]),Activity (Mus musculus [8]),Activity (Mus musculus [9]),Activity (Mus musculus [10]),Activity (Mus musculus [11]),Activity (Mus musculus [12]),Activity (Mus musculus [13]),Activity (Mus musculus [14]),Activity (Mus musculus [15]),"half-life at 3 h, 100 µM [16]",Activity (Mus musculus [17]),Activity (Mus musculus [18]),Time (Mus musculus [19]),Activity (Mus musculus [20]),other results
Cl.Oc1ccc2[nH]c(-c3ccc4c(Cl)cc(Cl)c(O)c4n3)cc2c1,36.5%,Non-Toxic,50.1%,Non-Toxic,Non-Toxic,Non-Toxic,Non-Toxic,21.1%,22.1 cm,<=54%,Non-Toxic,Non-Toxic,Non-Toxic,71.3 cm,Non-Toxic,1.95 h,Non-Toxic,Non-Toxic,18 s,533.3 cm,Activity (Mus musculus [21]): Non-Toxic; Activity (Mus musculus [22]): Non-Toxic; Activity (Mus musculus [23]): 30.6%; K [24]: 0.00593 min⁻¹; Activity (Mus musculus [25]): Non-Toxic; Activity (Mus musculus [26]): 41.3%
Cl.Oc1c(Cl)cc(Cl)c2ccc(-c3cc4cc5c(cc4[nH]3)OCO5)nc12,37.6%,Non-Toxic,49.8%,Non-Toxic,Non-Toxic,Non-Toxic,Non-Toxic,14.6%,15 cm,26%,Non-Toxic,Non-Toxic,Non-Toxic,65.5 cm,Non-Toxic,6.49 h,Non-Toxic,Non-Toxic,16.7 s,473.5 cm,Activity (Mus musculus [21]): Non-Toxic; Activity (Mus musculus [22]): Non-Toxic; Activity (Mus musculus [23]): 17%; K [24]: 0.00178 min⁻¹; Activity (Mus musculus [25]): Non-Toxic; Activity (Mus musculus [26]): 31.2%

# — ChEMBL document CHEMBL4118104, “Design, Synthesis, and Evaluation of Orally Bioavailable Quinoline-Indole Derivatives as Innovative Multitarget-Directed Ligands: Promotion of Cell Proliferation in the Adult Murine Hippocampus for the Treatment of Alzheimer's Disease” (J Med Chem, 2018)
